Source: PubChem BioAssay
Lipid droplet = inhibitors of hepatocyte lipid droplet formation, primary screen, imaging, high-throughput imaging, BODIPY stain; AML12 mouse hepatocytes, oleate lipid droplets; inhibition, % at 6.5 µM; actives 0.4% (n = 240,000);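 active = lipid droplet intensity inhibited by at least 50%, with more than 500 cells counted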
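Assay system: AML12 mouse liver cells | Compound dosing: One dose, 6.5 µM compound | Read-out basis: Droplet intensity reduction, % inhibition | Measured by: Fluorescence imaging, 20x objective, two fields per well | Schedule: Overnight treatment with compound plus oleate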
CR mimetic SO = reduction of superoxide in aged yeast, primary screen, HTS | S. cerevisiae aged cells, superoxide DHE fluorescence; hits give low values | superoxide response (% of plate mean), % at 10 µM | actives 0.18% (n = 330,000);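 active = superoxide response under a set limit, about three screen SD below normal, cut at about 65% in these data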;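 also: yeast aged for seven days with compound at 30 °C before DHE staining; 100% = average MFI of all compound-treated wells on the plate with controls excluded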
SR-BI HDL uptake = inhibitors of SR-BI mediated HDL lipid uptake, primary screen, ldlA[mSR-BI] cells, fluorescence, single point. Scavenger receptor class B member 1 (Mus musculus), Q61009. ldlA[mSR-BI] CHO cells, DiI-HDL uptake fluorescence, 3 h. inhibition, % at 12.5 µM. actives 0.96% (n = 320,000). AID 488896, 2010;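 active = mean replicate inhibition of at least 70% and a set share of replicates each scoring 70 or more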;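 also: 0% = median of neutral control wells and 100% = median of positive control wells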
Target sequence (Q61009 whole entry, looked up): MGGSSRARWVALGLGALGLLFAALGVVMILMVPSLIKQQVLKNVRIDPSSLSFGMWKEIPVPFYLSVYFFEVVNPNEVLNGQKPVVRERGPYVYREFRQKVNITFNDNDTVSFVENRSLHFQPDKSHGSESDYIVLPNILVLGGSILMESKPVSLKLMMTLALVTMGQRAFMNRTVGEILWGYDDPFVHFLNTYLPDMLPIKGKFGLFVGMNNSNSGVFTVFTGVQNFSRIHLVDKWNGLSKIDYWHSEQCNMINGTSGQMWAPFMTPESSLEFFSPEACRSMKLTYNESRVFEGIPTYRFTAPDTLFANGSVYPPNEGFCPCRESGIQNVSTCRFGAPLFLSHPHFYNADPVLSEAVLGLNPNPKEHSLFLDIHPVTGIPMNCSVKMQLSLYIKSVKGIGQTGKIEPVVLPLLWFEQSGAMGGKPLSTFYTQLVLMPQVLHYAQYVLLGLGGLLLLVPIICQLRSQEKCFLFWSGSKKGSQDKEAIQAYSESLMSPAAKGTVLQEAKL
SMARCA2 act = SMARCA2 (BRM) function activators, primary screen, cell-based, luminescence, high throughput; MG213 cells, MMTV-luciferase reporter, dexamethasone, overnight; actives 1% (n = 370,000); activation, % at 9.1 µM; in the data active = activation above about 7.8%;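 also: 0% = vehicle wells and 100% = reference activator wells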
SR-BI uptake up = activators of SR-BI mediated DiI-HDL uptake, primary screen, ldlA[mSR-BI] CHO cells, DiI fluorescence; actives 0.096% (n = 320,000); 3 h; 100 = double the neutral-control signal; AID 504775, 2011; activation, % at 12.5 µM;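 active = mean replicate activation of at least 60% and every replicate at or above 60%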;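 also: 0% = median plate neutral-control signal and 100% = twice that signal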
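Test system: SR-BI-overexpressing, LDLR-lacking CHO cells; Also added: labelled HDL, 10 µg/mL; Measured by: bottom-read cell fluorescence after medium removal, ex 550/em 595 nm; Timing: 3 h uptake period with compound, 37 °C; Buffer or medium: F12, 0.5% BSA, 25 mM HEPES; Doses: single compound concentration, delivered by pin transfer.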
AHR act = AHR activators, primary screen, cell-based, luminescence, luciferase reporter, human. AID 2796, 2010. activation, % at 5 µM. AHR-responsive luciferase reporter cells. Aryl hydrocarbon receptor (Homo sapiens), P35869. actives 2.5% (n = 320,000); in the data active = activation above about 47%;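 also: 0% = vehicle wells and 100% = reference agonist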
* hit, by the source's call. An excerpt weighted towards active compounds, which were near 4.3% of everything screened.

How did O=C(Nc1cccc(Cl)c1)c1csc(-c2ccccc2)n1 do in these assays?
Lipid droplet: 12; CR mimetic SO: 89; SR-BI HDL uptake: -2; SMARCA2 act: 3; SR-BI uptake up: 2; AHR act: 93*

How did COC[C@@H]1CCCN1c1ccc2c(c1)O[C@@H]1CCN(C1)S2(=O)=O do in these assays?
SMARCA2 act: -2

How did O=C(Nc1ccccc1Oc1ccccc1)c1cccc([N+](=O)[O-])c1 do in these assays?
CR mimetic SO: 90; SR-BI HDL uptake: 11; SMARCA2 act: -3; SR-BI uptake up: -11; AHR act: 77*

Results for COC(=O)c1[nH]c2ccc(C)cc2c1NC(=O)CN1CCCc2ccccc21 ?
Lipid droplet: -30; CR mimetic SO: 109; SR-BI HDL uptake: 25; SMARCA2 act: -4; SR-BI uptake up: -25; AHR act: 57*

How did O=C(O)CCn1c(=O)sc2ccccc21 do in these assays?
CR mimetic SO: 110; SMARCA2 act: -2; AHR act: -3

What do the screens show for `COC(=O)[C@]12C[C@H](CC(=O)N3CCN(C(=O)C4CC4)CC3)C(=O)N(Cc3ccccc3)C1=C[C@H](COCc1ccccc1)O[C@@H]2C`?
SMARCA2 act: 1

How did CCCCCNc1nc(N2CCCC2)c2c(c1C#N)CCN(C)C2 do in these assays?
CR mimetic SO: 107; SR-BI HDL uptake: 17; SMARCA2 act: -2; SR-BI uptake up: -17; AHR act: 60*

How did CC1CCC2(CCC(=O)N2CCCO)CC1 (configuration not stated) do in these assays?
SMARCA2 act: -2

How did CN(C)c1ccc(NC(=O)c2ccc(COc3cccc(Cl)c3)o2)cc1 do in these assays?
Lipid droplet: -12; CR mimetic SO: 101; SR-BI HDL uptake: 5; SMARCA2 act: 4; SR-BI uptake up: -5; AHR act: 71*

How did O=C(Nc1ccccc1)Nc1csc2ccccc12 do in these assays?
Lipid droplet: -16; CR mimetic SO: 63*; SMARCA2 act: 3; AHR act: 61*

Results for CC(=O)CC[C@@H]1CC[C@]2(CCCN(S(=O)(=O)c3ccccc3)C2)O1 ?
SMARCA2 act: -3

How did CCOC(=O)[C@@]12CCC3=C1N(CCC3)C(=O)[C@H](CC(=O)NCCCN1CCCC1=O)C2 do in these assays?
SMARCA2 act: 0

What do the screens show for `C=CCN1C[C@H](COC(=O)c2cccc(C)c2)Oc2cccc(F)c2S1(=O)=O`?
SMARCA2 act: -1

Results for COC(=O)c1oc2ccccc2c1NC(=O)CN1CCCC1 ?
CR mimetic SO: 100; SR-BI HDL uptake: -18; SMARCA2 act: -3; SR-BI uptake up: 18; AHR act: 54*

How did O=c1oc2ccccc2cc1-c1nc(-c2cccs2)cs1 do in these assays?
Lipid droplet: -2; CR mimetic SO: 91; SR-BI HDL uptake: 27; SMARCA2 act: 7; SR-BI uptake up: -27; AHR act: 62*

What do the screens show for `O=C(CCl)Nc1ccc(C(=O)NCC2COc3ccccc3O2)cc1` (configuration not stated)?
SMARCA2 act: -14

Results for CC(C)(C)c1ccc(C(=O)Nc2ncn[nH]2)cc1 ?
Lipid droplet: 1; CR mimetic SO: 99; SR-BI HDL uptake: -7; SMARCA2 act: 5; SR-BI uptake up: 7; AHR act: 70*

Results for O=S(=O)(NCC(c1ccc2c(c1)OCO2)N1CCOCC1)c1ccccc1 (configuration not stated) ?
CR mimetic SO: 104; SR-BI HDL uptake: -347; SMARCA2 act: 0; SR-BI uptake up: 347*; AHR act: 1

Results for COc1cc(/C=C(\C#N)c2nc3ccccc3[nH]2)c([N+](=O)[O-])cc1OCc1ccccc1 ?
CR mimetic SO: 107; SR-BI HDL uptake: 85*; SMARCA2 act: -2; SR-BI uptake up: -85; AHR act: 88*

What do the screens show for `C=CCn1c(C)cc(C(=O)Cn2nc(C(=O)O)c3ccccc3c2=O)c1C`?
Lipid droplet: -8; CR mimetic SO: 101; SR-BI HDL uptake: -4; SMARCA2 act: 7.9*; SR-BI uptake up: 4; AHR act: 4

Results for CCOc1cc(NC(=S)NCc2ccco2)c(OCC)cc1NC(C)=O ?
CR mimetic SO: 118; SR-BI HDL uptake: -9; SMARCA2 act: 3; SR-BI uptake up: 9; AHR act: 6

Results for COc1ccc(-c2ccc(=O)n(Cc3ccccc3)n2)cc1 ?
Lipid droplet: 12; CR mimetic SO: 115; SR-BI HDL uptake: 8; SMARCA2 act: -2; SR-BI uptake up: -8; AHR act: 24

How did Cc1nc(NC(C)C)c2cnn(CCc3ccccc3)c2n1 do in these assays?
CR mimetic SO: 103; SMARCA2 act: 0; AHR act: 59*

Results for CCn1c(O)c(/C=C2\C=Nc3ccccc32)sc1=O ?
Lipid droplet: 3; CR mimetic SO: 88; SR-BI HDL uptake: 26; SMARCA2 act: 6; SR-BI uptake up: 13; AHR act: 76*

How did COc1ccccc1C(=O)c1nc2ccccc2n1C do in these assays?
Lipid droplet: 6; CR mimetic SO: 100; SR-BI HDL uptake: -25; SMARCA2 act: 0; SR-BI uptake up: 25; AHR act: 62*

Results for NC(=O)c1c(NC(=O)c2ccc([N+](=O)[O-])o2)sc2c1CCCC2 ?
Lipid droplet: -61; CR mimetic SO: 107; SR-BI HDL uptake: -21; SMARCA2 act: 4; SR-BI uptake up: 21; AHR act: 15

How did O=C(NN=Cc1ccco1)c1cccnc1 do in these assays?
SMARCA2 act: -6

How did Nc1ccc(C(=O)Nc2nc3ccccc3s2)cc1 do in these assays?
Lipid droplet: 1; CR mimetic SO: 103; SR-BI HDL uptake: 15; SMARCA2 act: 2; SR-BI uptake up: -15; AHR act: 13

How did CN(C)c1nc(-c2ccccn2)nnc1-c1ccccc1 do in these assays?
Lipid droplet: 6; CR mimetic SO: 94; SR-BI HDL uptake: 32; SMARCA2 act: 1; SR-BI uptake up: -32; AHR act: 85*

How did CCCn1c(NC(=O)c2ccccc2)nc(Cc2ccccc2)c1Cc1ccccc1 do in these assays?
SMARCA2 act: -2

What do the screens show for `CC(C)=CCc1c(O)cc2oc3c(CC=C(C)C)c(O)c(O)c(CC=C(C)C)c3c(=O)c2c1O`?
Lipid droplet: 5; CR mimetic SO: 91; SR-BI HDL uptake: 105*; SMARCA2 act: -4; SR-BI uptake up: -105; AHR act: 8

How did CCOc1ccc(CNC(=O)CCCc2cn(C)c3ccccc23)cc1 do in these assays?
Lipid droplet: 40; CR mimetic SO: 100; SR-BI HDL uptake: 85*; SMARCA2 act: -1; SR-BI uptake up: -85
